Assay results reported in ChEMBL document CHEMBL1155323, “Synthesis, characterization and antibacterial activity of 2-[1-(5-chloro-2-methoxy-phenyl)-5-methyl-1H-pyrazol-4-yl]-5-(substituted-phenyl)-[1,3,4]oxadiazoles” (Eur J Med Chem, 2009).
≈ marks a conversion by molar mass, not a printed value.

Key:
Klebsiella pneumoniae [1] = assay: Antibacterial activity against Klebsiella pneumoniae ATCC 11298 after 24 hrs by microtitration method; assay type: functional; conditions: ATCC 11298, 24 h
In short: (§1)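 Strains grown in Luria broth (1% tryptone, 0.5% yeast extract, 0.5% NaCl), pH 7.2, at 37 °C for 24 h. Mid-log cells read at 540 nm and diluted to OD 0.004 (5×10^5 CFU/mL), then dispensed into microplate wells. Graded concentrations (0.2–500 µg/mL) in 20% water in DMSO added; incubated 37 °C, 24 h.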

Escherichia coli [2] = assay: Antibacterial activity against Escherichia coli ATCC 8739 after 24 hrs by microtitration method; assay type: functional; conditions: ATCC 8739, 24 h; in short: as §1
Bacillus subtilis [3] = assay: Antibacterial activity against Bacillus subtilis ATCC 6633 after 24 hrs by microtitration method; assay type: functional; conditions: ATCC 6633, 24 h; in short: as §1
Staphylococcus aureus [4] = assay: Antibacterial activity against Staphylococcus aureus ATCC 6538P after 24 hrs by microtitration method; assay type: functional; in short: as §1
Escherichia coli [5] = assay: Antibacterial activity against Escherichia coli ATCC 8739 at 100 ug/ml after 24 hrs by agar cup plate method; assay type: functional; conditions: ATCC 8739, 24 h, read-out: IZ
In short: (§2)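 Agar well (bore) diffusion on inoculated nutrient agar with recultured organisms. Test samples prepared in 20% water in DMSO at 100 µg/mL and placed in bores. Plates incubated at 37 °C for 24 h, then the inhibition zone around each bore measured. Controls: inoculum only, and DMSO only.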

Klebsiella pneumoniae [6] = assay: Antibacterial activity against Klebsiella pneumoniae ATCC 11298 at 100 ug/ml after 24 hrs by agar cup plate method; assay type: functional; conditions: ATCC 11298, 24 h, read-out: IZ; in short: as §2
Staphylococcus aureus [7] = assay: Antibacterial activity against Staphylococcus aureus ATCC 6538P at 100 ug/ml after 24 hrs by agar cup plate method; assay type: functional; conditions: read-out: IZ; in short: as §2
Bacillus subtilis [8] = assay: Antibacterial activity against Bacillus subtilis ATCC 6633 at 100 ug/ml after 24 hrs by agar cup plate method; assay type: functional; conditions: ATCC 6633, 24 h, read-out: IZ; in short: as §2
[9] = Octanol-water partition coefficient, log P by shake flask method; assay type: physicochemical

Structure (SMILES)	MIC (Klebsiella pneumoniae [1]) [µg/mL]	MIC (Escherichia coli [2]) [µg/mL]	MIC (Bacillus subtilis [3]) [µg/mL]	MIC (Staphylococcus aureus [4]) [µg/mL]	zone of inhibition at 100 µg/mL (Escherichia coli [5]) [mm]	zone of inhibition at 100 µg/mL (Klebsiella pneumoniae [6]) [mm]	zone of inhibition at 100 µg/mL (Staphylococcus aureus [7]) [mm]	zone of inhibition at 100 µg/mL (Bacillus subtilis [8]) [mm]	logP [9]
COc1ccc(Cl)cc1-n1ncc(-c2nnc(-c3ccc(Br)cc3)o2)c1C	41.6 (≈ 93.3 µM)	39.8 (≈ 89.3 µM)	40.6 (≈ 91.1 µM)	30 (≈ 67.3 µM)	15	13	19	14	4.88
COc1ccc(Cl)cc1-n1ncc(-c2nnc(-c3ccc(Br)c(C)c3)o2)c1C	40 (≈ 87 µM)	30.8 (≈ 67 µM)	39.8 (≈ 86.6 µM)	39.8 (≈ 86.6 µM)	17	14	15	15	5.2
COc1ccc(Cl)cc1-n1ncc(-c2nnc(-c3cc(Cl)cc(Cl)c3)o2)c1C	29.6 (≈ 67.9 µM)	22.4 (≈ 51.4 µM)	31.8 (≈ 73 µM)	41 (≈ 94.1 µM)	25	21	13	15	5.61
COc1ccc(Cl)cc1-n1ncc(-c2nnc(-c3ccc(C)c([N+](=O)[O-])c3)o2)c1C	42 (≈ 98.6 µM)	30.8 (≈ 72.3 µM)	39.6 (≈ 93 µM)	40.6 (≈ 95.3 µM)	17	12	14	15	6.42
COc1ccc(Cl)cc1-n1ncc(-c2nnc(-c3ccc(C)c(Br)c3)o2)c1C	39 (≈ 84.8 µM)	40.6 (≈ 88.3 µM)	39.6 (≈ 86.1 µM)	29.8 (≈ 64.8 µM)	14	15	20	15	5.19
COc1ccc(Cl)cc1-n1ncc(-c2nnc(-c3ccc(Cl)c(Cl)c3)o2)c1C	39.6 (≈ 90.9 µM)	21.5 (≈ 49.3 µM)	30 (≈ 68.9 µM)	29.8 (≈ 68.4 µM)	27	15	20	19	5.57
COc1ccc(Cl)cc1-n1ncc(-c2nnc(-c3cccc(F)c3)o2)c1C	29.8 (≈ 77.4 µM)	30.6 (≈ 79.5 µM)	30 (≈ 78 µM)	21.5 (≈ 55.9 µM)	18	20	27	19	4.28
COc1ccc(Cl)cc1-n1ncc(-c2nnc(-c3ccc(F)cc3)o2)c1C	30 (≈ 78 µM)	29.6 (≈ 76.9 µM)	22.4 (≈ 58.2 µM)	29.8 (≈ 77.4 µM)	21	19	20	25	4.26
CC1(C)S[C@@H]2[C@H](NC(=O)[C@H](N)c3ccccc3)C(=O)N2[C@H]1C(=O)O [AMPICILLIN]	4 (≈ 11.4 µM)	3.88 (≈ 11.1 µM)	3.28 (≈ 9.39 µM)	3.36 (≈ 9.62 µM)	30	30	31	32	
COc1ccc(Cl)cc1-n1ncc(-c2nnc(-c3ccccc3)o2)c1C	40.6 (≈ 111 µM)	40.6 (≈ 111 µM)	29.8 (≈ 81.2 µM)	39.8 (≈ 109 µM)	14	14	15	20	4.32
COc1ccc(Cl)cc1-n1ncc(-c2nnc(-c3ccc(Cl)cc3)o2)c1C	41 (≈ 102 µM)	40 (≈ 99.7 µM)	39.6 (≈ 98.7 µM)	30.6 (≈ 76.3 µM)	14	13	18	15	4.51
